Results from ChEMBL document CHEMBL2202985, “Novel series of 3-amino-N-(4-aryl-1,1-dioxothian-4-yl)butanamides as potent and selective dipeptidyl peptidase IV inhibitors” (Bioorg Med Chem Lett, 2012).
Active and inactive are the calls of the source. No cut-off for these calls is given here.

How the values were obtained:
Mus musculus [1] = assay: Antidiabetic activity in po dosed ICR mouse assessed as blood glucose excursion after 20 to 120 mins by oral glucose tolerance test; format: functional, organism-based
Summary of the method: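 ICR mice dosed orally with distilled water vehicle or compound at 1, 3 or 10 mg/kg (10 mL/kg). Tail-nick blood glucose read by glucometer 30 min after dosing, then oral glucose challenge 2 g/kg (10 mL/kg). Blood glucose measured from tail bleeds at 20, 40, 60 and 120 min after glucose.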

Mus musculus [2] = assay: Inhibition of DPP4 in po dosed mouse plasma; format: functional, organism-based
Mus musculus [3] = species: Mus musculus; assay: Metabolic stability in mouse; format: ADME, organism-based; settings: in vivo
Homo sapiens = species: Homo sapiens; assay: Metabolic stability in human; format: ADME, organism-based; settings: in vivo
Mus musculus [4] = assay: Inhibition of DPP4 in mouse plasma at 30 to 100 mg/kg, po; format: functional, organism-based

N[C@@H](CC(=O)NC1(c2nc(-c3ccccc3)cs2)CCS(=O)(=O)CC1)Cc1cc(F)c(F)cc1F
Activity (Mus musculus [1]): Dose-dependent effect | inhibition (Mus musculus [2]): Dose-dependent effect | Stability (Mus musculus [3]): Stable | Stability (Homo sapiens): Stable

N[C@@H](CC(=O)NC1(c2cccc(-n3ccnc3)c2)CCS(=O)(=O)CC1)Cc1cc(F)c(F)cc1F
inhibition (Mus musculus [4]): inactive | Stability (Mus musculus [3]): Stable | Stability (Homo sapiens): Stable

N[C@@H](CC(=O)NC1(c2cccc(-c3cncs3)c2)CCS(=O)(=O)CC1)Cc1cc(F)c(F)cc1F
inhibition (Mus musculus [4]): inactive | Stability (Mus musculus [3]): Stable | Stability (Homo sapiens): Stable
